Measured values as given in ChEMBL document CHEMBL1123529, “Analogues of substance P. Peptides containing D-amino acid residues in various positions of substance P and displaying agonist or receptor selective antagonist effects” (1986).
“And” between values parts separate entries of the source, which are not always exact repeats. Identical values can stand only once.

What was measured:
[1] = biological target: Metabotropic glutamate receptor 3 (Rattus norvegicus) (UniProt P31422); test: Antagonistic activity against Glutamate receptor in rat spinal cord at concentration of 50 uM.; type: functional, tissue-based
Sequence of Metabotropic glutamate receptor 3 (Rattus norvegicus) (P31422 23-879 limits assumed): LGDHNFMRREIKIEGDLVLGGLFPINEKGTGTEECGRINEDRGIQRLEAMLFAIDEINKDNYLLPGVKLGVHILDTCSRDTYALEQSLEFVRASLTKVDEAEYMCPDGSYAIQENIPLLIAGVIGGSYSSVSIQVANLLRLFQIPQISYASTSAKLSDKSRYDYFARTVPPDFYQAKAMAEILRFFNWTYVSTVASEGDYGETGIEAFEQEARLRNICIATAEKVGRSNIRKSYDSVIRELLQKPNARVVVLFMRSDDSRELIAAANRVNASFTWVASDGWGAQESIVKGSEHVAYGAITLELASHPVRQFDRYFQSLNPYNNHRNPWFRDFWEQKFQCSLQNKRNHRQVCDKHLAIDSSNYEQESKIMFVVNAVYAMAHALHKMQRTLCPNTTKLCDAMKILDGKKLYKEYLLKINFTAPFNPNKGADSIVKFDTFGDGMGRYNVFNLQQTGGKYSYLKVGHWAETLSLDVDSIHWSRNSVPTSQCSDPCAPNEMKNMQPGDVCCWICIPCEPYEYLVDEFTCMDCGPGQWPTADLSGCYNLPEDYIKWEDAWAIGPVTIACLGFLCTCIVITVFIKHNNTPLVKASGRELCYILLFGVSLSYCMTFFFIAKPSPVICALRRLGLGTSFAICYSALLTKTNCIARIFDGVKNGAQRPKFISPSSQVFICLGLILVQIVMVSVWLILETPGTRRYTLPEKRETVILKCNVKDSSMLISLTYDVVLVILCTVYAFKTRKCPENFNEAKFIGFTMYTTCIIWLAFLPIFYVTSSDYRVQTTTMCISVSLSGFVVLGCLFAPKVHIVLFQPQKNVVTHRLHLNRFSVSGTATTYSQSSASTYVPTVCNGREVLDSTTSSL
How it was run: (§1)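 Neonatal hemisectioned spinal cord from Wistar rats (Alderley Park strain, 2-7 days old), anaesthetised with intraperitoneal urethane (25% w/v, […]) and then decapitated. Cord superfused with oxygenated medium at 1 mL/min. Agonist (SP, SP(6-11), glutamate or carbachol) applied as 2-mL doses in the superfusate. Antagonist superfused for at least 15 min before agonists were retested. Read-out: % change in ventral root–cord DC potential response amplitude.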

[2] = biological target: Substance-P receptor (Rattus norvegicus) (UniProt P14600); test: Antagonistic activity against Substance P(6-11) receptor in rat spinal cord at concentration of 50 uM.
Sequence of Substance-P receptor (Rattus norvegicus) (P14600 whole entry, looked up): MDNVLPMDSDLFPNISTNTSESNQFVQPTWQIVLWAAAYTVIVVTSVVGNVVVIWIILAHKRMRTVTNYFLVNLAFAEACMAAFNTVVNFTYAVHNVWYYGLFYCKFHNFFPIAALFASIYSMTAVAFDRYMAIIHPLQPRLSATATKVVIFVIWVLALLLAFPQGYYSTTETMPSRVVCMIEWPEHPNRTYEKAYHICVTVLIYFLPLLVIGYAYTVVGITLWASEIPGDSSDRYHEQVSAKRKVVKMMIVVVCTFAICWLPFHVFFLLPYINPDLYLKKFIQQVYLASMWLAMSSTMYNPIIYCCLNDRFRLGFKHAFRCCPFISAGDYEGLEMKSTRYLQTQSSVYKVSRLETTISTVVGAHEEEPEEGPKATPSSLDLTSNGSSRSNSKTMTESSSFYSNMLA

[3] = biological target: Substance-P receptor (Cavia porcellus) (UniProt P30547); test: Antagonistic activity against Substance P(6-11) receptor in guinea pig ileum at concentration of 50 uM.; type: functional, tissue-based
Sequence of Substance-P receptor (Cavia porcellus) (P30547 whole entry): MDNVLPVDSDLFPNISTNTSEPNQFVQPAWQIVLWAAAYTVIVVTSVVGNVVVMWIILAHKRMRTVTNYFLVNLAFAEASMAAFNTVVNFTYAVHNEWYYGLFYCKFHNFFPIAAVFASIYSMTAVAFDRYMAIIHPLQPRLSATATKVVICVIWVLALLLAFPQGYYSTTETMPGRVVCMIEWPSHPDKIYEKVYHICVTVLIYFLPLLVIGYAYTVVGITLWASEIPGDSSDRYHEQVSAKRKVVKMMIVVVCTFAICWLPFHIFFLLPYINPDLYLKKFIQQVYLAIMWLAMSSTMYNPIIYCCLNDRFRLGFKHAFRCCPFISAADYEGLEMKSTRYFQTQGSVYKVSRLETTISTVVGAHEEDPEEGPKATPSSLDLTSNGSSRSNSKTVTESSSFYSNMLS
How it was run: (§2)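 Distal ileum from Dunkin-Hartley guinea pigs (300-350 g, both sexes) in a Krebs organ bath at 37 °C, gassed with 95% O2/5% CO2. Agonist (SP or SP(6-11)) dose-response curves run on a 3-min cycle with 1-min contact, with and without antagonist. Dose ratio = agonist EC50 with antagonist / EC50 alone. At least two preparations per compound; ratios below 2 taken as insignificant.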

[4] = biological target: Substance-P receptor (Rattus norvegicus) (UniProt P14600); test: Antagonistic activity against Substance P receptor in rat spinal cord at concentration of 50 uM.
[5] = biological target: Substance-P receptor (Cavia porcellus) (UniProt P30547); test: Antagonistic activity against Substance P receptor in guinea pig ileum at concentration of 50 uM.; type: functional, tissue-based; how it was run: as §2
[6] = biological target: Substance-P receptor (Cavia porcellus) (UniProt P30547); test: Evaluated in vitro for percent agonist activity in guinea pig ileum (substance P receptor); type: functional, tissue-based
[7] = biological target: Substance-P receptor (Rattus norvegicus) (UniProt P14600); test: Antagonistic activity against Substance P(6-11) receptor in rat spinal cord at concentration of 5 uM.
[8] = biological target: Substance-P receptor (Cavia porcellus) (UniProt P30547); test: Antagonistic activity against Substance P(6-11) receptor in guinea pig ileum at concentration of 14 uM.; type: functional, tissue-based; how it was run: as §2
[9] = biological target: Substance-P receptor (Cavia porcellus) (UniProt P30547); test: Antagonistic activity against Substance P receptor in guinea pig ileum at concentration of 14 uM.; type: functional, tissue-based; how it was run: as §2
[10] = biological target: Substance-P receptor (Cavia porcellus) (UniProt P30547); test: Antagonistic activity against Substance P receptor in guinea pig ileum at concentration of 5 uM.; type: functional, tissue-based; how it was run: as §2
[11] = biological target: Substance-P receptor (Cavia porcellus) (UniProt P30547); test: Antagonistic activity against Substance P(6-11) receptor in guinea pig ileum at concentration of 5 uM.; type: functional, tissue-based; how it was run: as §2
[12] = biological target: Substance-P receptor (Rattus norvegicus) (UniProt P14600); test: Antagonistic activity against Substance P receptor in rat spinal cord at concentration of 5 uM.
[13] = biological target: Substance-P receptor (Cavia porcellus) (UniProt P30547); test: In vitro percent agonist activity in guinea pig ileum.; type: functional, tissue-based
How it was run: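 Distal ileum from Dunkin-Hartley guinea pigs (300-350 g, either sex) in a 5-mL organ bath of Krebs solution at 37 °C, gassed with 95% O2/5% CO2. Dose-response curves were run on a 3-min cycle with 1-min agonist contact and washout. Agonist activity is expressed as a percentage of substance P.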

[14] = biological target: Substance-P receptor (Rattus norvegicus) (UniProt P14600); test: Antagonistic activity against Substance P(6-11) receptor in rat spinal cord at concentration of 25 uM.
[15] = biological target: Substance-P receptor (Rattus norvegicus) (UniProt P14600); test: Antagonistic activity against Substance P receptor in rat spinal cord at concentration of 25 uM.
[16] = biological target: Metabotropic glutamate receptor 3 (Rattus norvegicus) (UniProt P31422); test: Antagonistic activity against Glutamate receptor in rat spinal cord at concentration of 25 uM.; type: functional, tissue-based; how it was run: as §1

SMILES | Change in amplitude response [1] | Change in amplitude response [2] | Activity [3] | Change in amplitude response [4] | Activity [5] | SP [6] | Change in amplitude response [7] | also measured
COC(=O)[C@H](CCSC)NC(=O)[C@@H]1CCCN1C(=O)[C@H]1CCCN1C(=O)[C@H](Cc1ccccc1)NC(=O)[C@H](Cc1ccccc1)NC(=O)[C@H](CCC(N)=O)NC(=O)[C@H](CCC(N)=O)NC(=O)[C@@H]1CCCN1C(=O)[C@@H](CCCCNC(=O)OCc1ccccc1)NC(=O)[C@H]1CCCN1C(=O)[C@@H](CCCN=C(N)N)NC(=O)OCc1ccccc1 | 2% | -100% | < 2 dose ratio | 29% and 39% | 3 dose ratio | 0% | -67% | 
COC(=O)[C@@H](CCSC)NC(=O)[C@H](CC(C)C)NC(=O)CNC(=O)[C@H](Cc1ccccc1)NC(=O)[C@H](Cc1ccccc1)NC(=O)[C@@H]1CCCN1C(=O)[C@H]1CCCN1C(=O)[C@@H]1CCCN1C(=O)[C@H](CCCCNC(=O)OCc1ccccc1)NC(=O)[C@@H]1CCCN1C(=O)[C@H](CCCN=C(N)N)NC(=O)OCc1ccccc1 |  |  |  |  |  | 0.004% |  | Activity [8]: < 2 dose ratio; Activity [9]: < 2 dose ratio
COC(=O)[C@H](CCSC)NC(=O)[C@@H]1CCCN1C(=O)[C@H]1CCCN1C(=O)[C@H](Cc1ccccc1)NC(=O)[C@H](Cc1ccccc1)NC(=O)[C@H](CCC(N)=O)NC(=O)[C@H](CCC(N)=O)NC(=O)[C@@H]1CCCN1C(=O)[C@H](CCCCNC(=O)OCc1ccccc1)NC(=O)[C@@H]1CCCN1C(=O)[C@H](CCCN=C(N)N)NC(=O)OCc1ccccc1 | -37% | -86% |  | -9% |  | 0% | -46% | Activity [10]: < 2 dose ratio; Activity [11]: < 2 dose ratio; Change in amplitude response [12]: 12%
COC(=O)[C@@H](CCSC)NC(=O)[C@H](CC(C)C)NC(=O)[C@@H](Cc1c[nH]c2ccccc12)NC(=O)[C@H](Cc1c[nH]c2ccccc12)NC(=O)[C@@H](Cc1c[nH]c2ccccc12)NC(=O)[C@H](CCC(N)=O)NC(=O)[C@H](CCC(N)=O)NC(=O)[C@@H]1CCCN1C(=O)[C@H](CCCCNC(=O)OCc1ccccc1)NC(=O)[C@@H]1CCCN1C(=O)[C@H](CCCN=C(N)N)NC(=O)OCc1ccccc1 |  |  |  |  |  |  |  | SP [13]: 0%
COC(=O)[C@H](CCSC)NC(=O)[C@@H](NC(=O)[C@H](NC(=O)[C@H](Cc1ccccc1)NC(=O)[C@H](Cc1ccccc1)NC(=O)[C@H](CCC(N)=O)NC(=O)[C@H](CCC(N)=O)NC(=O)[C@@H]1CCCN1C(=O)[C@H](CCCCNC(=O)OCc1ccccc1)NC(=O)[C@@H]1CCCN1C(=O)[C@H](CCCN=C(N)N)NC(=O)OCc1ccccc1)C(C)C)C(C)C | -36% | -22% | < 2 dose ratio | -30% | < 2 dose ratio | 0% |  | 
CSCC[C@@H](NC(=O)[C@H](CC(C)C)NC(=O)[C@@H](Cc1c[nH]c2ccccc12)NC(=O)[C@H](Cc1c[nH]c2ccccc12)NC(=O)[C@@H](Cc1c[nH]c2ccccc12)NC(=O)[C@H](CCC(N)=O)NC(=O)[C@H](CCC(N)=O)NC(=O)[C@@H]1CCCN1C(=O)[C@H](CCCCNC(=O)OCc1ccccc1)NC(=O)[C@@H]1CCCN1C(=O)[C@H](CCCN=C(N)N)NC(=O)OCc1ccccc1)C(=O)O |  |  |  |  |  | < 2% |  | Change in amplitude response [14]: -49%; Change in amplitude response [15]: -12%; Change in amplitude response [16]: -40%
